Screening results from PubChem.
Only some compounds are listed: those with a hit (about 3.8% of all), similar ones and a draw of the others.
Kir21 block – blocks the mouse Kir2.1 inward-rectifier potassium channel; P35561; HEK293-Kir2.1, FluxOR thallium flux fluorescence; stronger effect = lower value; B-score at 10 µM; 310,000 compounds, 0.85% hits; AID 1672;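 active = fluorescence ratio B-score at or below minus 3 SD of library scores, with starting-brightness B-score within 2 SD, cut at about -4.2 in these data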;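 also: channel flux triggered by added potassium and thallium sulfate stimulus; B-score of peak minus minimum fluorescence over baseline after thallium stimulus; more negative B-score means stronger Kir2.1 block with less thallium influx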
Target sequence (P35561 whole entry, looked up): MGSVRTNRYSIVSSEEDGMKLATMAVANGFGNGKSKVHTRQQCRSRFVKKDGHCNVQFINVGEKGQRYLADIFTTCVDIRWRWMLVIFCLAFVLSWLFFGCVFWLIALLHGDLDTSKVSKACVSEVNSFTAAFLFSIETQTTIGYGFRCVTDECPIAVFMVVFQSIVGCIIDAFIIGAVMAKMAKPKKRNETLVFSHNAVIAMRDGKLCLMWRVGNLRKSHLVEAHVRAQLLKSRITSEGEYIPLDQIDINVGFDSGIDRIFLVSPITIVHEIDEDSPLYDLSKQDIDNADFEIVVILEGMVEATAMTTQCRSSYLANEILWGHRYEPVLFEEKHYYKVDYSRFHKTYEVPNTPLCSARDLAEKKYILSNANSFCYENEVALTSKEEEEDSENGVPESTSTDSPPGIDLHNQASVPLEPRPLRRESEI
KCNK3 block – human KCNK3 channel inhibition, primary screen; O14649; CHO-KCNK3 thallium flux, FluxOR fluorescence; stronger effect = lower value; B-score at 10 µM; 340,000 compounds, 0.84% hits; AID 602410;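 active = B-score under library mean minus 4 SD, starting fluorescence ratio at most library mean plus 5 SD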;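 also: more negative B-score means stronger inhibition of thallium flux through KCNK3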
KCNK9 inh – blocks the human KCNK9 two-pore domain potassium channel | HEK293 KCNK9, FluxOR thallium flux fluorescence; stronger effect = lower value | B-score at 10 µM | 310,000 compounds, 1.2% hits;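 active = ratio B-score over 3 SD below the library mean, with starting fluorescence within 5 SD of its mean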;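 also: negative B-score means less thallium flux so channel inhibition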
KCNQ1 inh – human KCNQ1 channel inhibition; CHO-K1 KCNQ1, FluxOR thallium flux fluorescence; stronger effect = higher value; AID 2642; 310,000 compounds, 1.3% hits; P51787; B-score at 10 µM;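 active = compounds whose thallium flux B-score, printed positive for inhibition, exceeds three library SD while starting fluorescence stays within three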;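 also: channel opened by potassium depolarization with thallium stimulus after 20 min compound exposure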
hERG rescue – hERG (human) protection from proarrhythmic block; Q12809; CHO-hERG, FluxOR thallium flux, dofetilide IC70 present; activation (rescue from dofetilide block), less the hit threshold, % at 10 µM; 310,000 compounds, 0.51% hits;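 active = activation above the mean of controls blocked by dofetilide plus 5 SD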;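 also: thallium influx through hERG after potassium depolarization seen as dye fluorescence rise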
KCNQ1 act – potentiates or activates the human KCNQ1 potassium channel; P51787; B-score at 10 µM; AID 2648; CHO-K1 KCNQ1, thallium flux FluxOR fluorescence; stronger effect = higher value; 310,000 compounds, 0.35% hits;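 active = fluorescence ratio B-score, a plate-corrected score, at least three library SD, with initial intensity B-score within 5 SD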
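Material: CHO-K1 cells stably expressing KCNQ1. Medium: assay buffer for compound exposure, DMSO matched across wells. Reagent: K+/Tl+ depolarizing stimulus. Compound dosing: single-concentration screen. Times: 37 °C overnight plating, 90-min dark dye load, 20-min compound pretreatment. Technique: FluxOR Tl+ flux fluorescence.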
KCNK9 inh conf – confirmation of human KCNK9 potassium channel inhibitors. shares compounds with KCNK9 inh. HEK293 KCNK9 cells, FluxOR thallium flux fluorescence. inhibition, % at 10 µM. 4,900 compounds, 43% hits;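 active = thallium signal inhibited by more than 5 SD of the compound-free buffer control wells, on both duplicate plates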
Kir21 sel – mouse Kir2.1 off-target activity of KCNK9 modulators | shares compounds with KCNK9 inh | inhibition, % at 10 µM | 4,900 compounds, 4% hits | Kir2.1 cells, FluxOR thallium flux fluorescence;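 active = thallium signal drop more than 5 SD beyond the mean of the no-compound control wells, seen in both duplicate plates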;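 also: signal is fluorescence rise after thallium addition divided by baseline fluorescence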
KCNK9 uninduced – second check of KCNK9 modulator effects in non-induced HEK293 cells; shares compounds with KCNK9 inh; FluxOR thallium flux; inhibition, % at 10 µM; 4,900 compounds, 40% hits; AID 492997;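 active = thallium signal drop beyond 5 SD of the untreated control mean, on both duplicate plates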
A number is an active result.

CCOc1ccc(C(=O)Nc2ccc(Cc3ccncc3)cc2)cc1Br was read as Kir21 block inactive, KCNK3 block inactive, KCNK9 inh inactive, KCNQ1 inh inactive, hERG rescue inactive, KCNQ1 act inactive, KCNK9 inh conf inactive, Kir21 sel inactive and KCNK9 uninduced inactive.
Screening Cc1nn(Cc2ccc(C(=O)N/N=C/c3ccncc3)o2)c(C)c1Cl returned Kir21 block inactive, KCNK3 block inactive, KCNK9 inh inactive, KCNQ1 inh inactive, hERG rescue inactive and KCNQ1 act inactive.
Screening Cc1ccc(CSc2sc(C(=O)c3ccccc3)c(N)c2C#N)cc1 returned Kir21 block inactive, KCNK3 block inactive, KCNK9 inh -9, KCNQ1 inh inactive, hERG rescue inactive, KCNQ1 act inactive, KCNK9 inh conf 36%, Kir21 sel inactive and KCNK9 uninduced 42%.
For COc1ccc(/C=N/N2C(=O)c3ccccc3C2=O)cc1 the results were Kir21 block inactive, KCNK3 block inactive, KCNK9 inh inactive, KCNQ1 inh inactive, hERG rescue inactive and KCNQ1 act inactive.
`Cc1ccc(Cl)cc1N1CCN(Cc2nc3c(c(=O)[nH]c(=O)n3C)n2Cc2ccccc2F)CC1` gave Kir21 block inactive, KCNK3 block inactive, KCNK9 inh -8.81, KCNQ1 inh inactive, hERG rescue inactive, KCNQ1 act inactive, KCNK9 inh conf inactive, Kir21 sel inactive and KCNK9 uninduced inactive.
`Clc1ccc(CO/N=C/c2c(-c3ccccc3)nc3n2CCS3)c(Cl)c1` gave Kir21 block inactive, KCNK3 block inactive, KCNK9 inh -9.7, KCNQ1 inh inactive, hERG rescue inactive, KCNQ1 act inactive, KCNK9 inh conf inactive, Kir21 sel inactive and KCNK9 uninduced 28%.
O=C(O)c1cccc(S(=O)(=O)Nc2cc(Cl)ccc2Cl)c1 was read as Kir21 block inactive, KCNK3 block inactive, KCNK9 inh inactive, KCNQ1 inh inactive, hERG rescue inactive and KCNQ1 act inactive.
Screening Cc1ccc2oc(C(=O)N(Cc3ccc(N(C)C)cc3)CC3CCCO3)c(C)c2c1 (configuration not stated) returned Kir21 block inactive, KCNK3 block inactive, KCNK9 inh inactive, KCNQ1 inh inactive, hERG rescue inactive, KCNQ1 act inactive, KCNK9 inh conf inactive, Kir21 sel inactive and KCNK9 uninduced inactive.
Cc1c(C(=O)NC2CCCCC2)sc2ncnc(N3CCN(c4ccccc4)CC3)c12 was read as Kir21 block inactive, KCNK3 block inactive, KCNK9 inh inactive, KCNQ1 inh inactive, hERG rescue inactive and KCNQ1 act inactive.
c1ccc(C2Nc3ccccc3C3OCCCC23)cc1 (configuration not stated) was read as Kir21 block inactive, KCNK3 block inactive, KCNK9 inh inactive, KCNQ1 inh inactive, hERG rescue inactive, KCNQ1 act inactive, KCNK9 inh conf inactive, Kir21 sel inactive and KCNK9 uninduced inactive.
Cc1cccc(C)c1NC(=O)CN1CCN(CC(=O)c2cc(C)n(C3CC3)c2C)CC1 was read as KCNK3 block inactive.
For CCN1CC=C2C(C#N)=C(N)C(C#N)(C#N)[C@H](c3cccc(OC)c3OC)[C@H]2C1 the results were Kir21 block inactive, KCNK3 block inactive, KCNK9 inh inactive, KCNQ1 inh inactive, hERG rescue inactive and KCNQ1 act inactive.
Screening CSCc1cc(N2CCOCC2)nc(SCc2ccc(Cl)c(Cl)c2)n1 returned Kir21 block inactive, KCNK3 block inactive, KCNK9 inh -9.2, KCNQ1 inh inactive, hERG rescue inactive, KCNQ1 act inactive, KCNK9 inh conf 31%, Kir21 sel inactive and KCNK9 uninduced 38%.
Screening CCC1CCCCN1C(=O)CSc1nc2ccsc2c(=O)n1Cc1ccccc1 (configuration not stated) returned Kir21 block inactive, KCNK3 block inactive, KCNK9 inh inactive, KCNQ1 inh inactive, hERG rescue inactive, KCNQ1 act inactive, KCNK9 inh conf inactive, Kir21 sel inactive and KCNK9 uninduced inactive.
`Cc1ccc(/C=C/c2onc(C)c2S(=O)(=O)N2CCC(C(=O)N3CCCCC3)CC2)cc1` gave Kir21 block inactive, KCNK3 block inactive, KCNK9 inh inactive, KCNQ1 inh inactive, hERG rescue inactive and KCNQ1 act inactive.
Screening COc1ccc(C(=O)Nc2sc3c(c2C(=O)NCc2ccco2)CCCC3)cc1OC returned Kir21 block inactive, KCNK3 block inactive, KCNK9 inh -12, KCNQ1 inh inactive, hERG rescue inactive, KCNQ1 act inactive, KCNK9 inh conf 31%, Kir21 sel inactive and KCNK9 uninduced inactive.
`Cn1cc(S(=O)(=O)N2CCN(c3cccc(Cl)c3)CC2)c(=O)n(C)c1=O` gave Kir21 block inactive, KCNK3 block inactive, KCNK9 inh inactive, KCNQ1 inh inactive, hERG rescue inactive, KCNQ1 act inactive, KCNK9 inh conf inactive, Kir21 sel inactive and KCNK9 uninduced inactive.
Screening COc1ccc(O)c(C(=O)c2cnc3c(c2)CN(C)C(=O)N3)c1 returned Kir21 block inactive, KCNK3 block inactive, KCNK9 inh inactive, KCNQ1 inh inactive, hERG rescue inactive and KCNQ1 act inactive.
C=CC(=O)NCCCc1cc(C(C)(C)C)c(O)c(C(C)(C)C)c1 was read as Kir21 block inactive, KCNK3 block inactive, KCNK9 inh inactive, KCNQ1 inh inactive, hERG rescue inactive, KCNQ1 act inactive, KCNK9 inh conf inactive, Kir21 sel inactive and KCNK9 uninduced inactive.
For Cc1cccc(NC(=S)NC(=O)c2ccc(-c3ccccc3)cc2)n1 the results were Kir21 block inactive, KCNK3 block inactive, KCNK9 inh -11, KCNQ1 inh inactive, hERG rescue inactive, KCNQ1 act inactive, KCNK9 inh conf inactive, Kir21 sel inactive and KCNK9 uninduced inactive.
CC1=NN(C(N)=S)C(=O)C1N=Nc1cccc(Cl)c1C (configuration not stated) was read as Kir21 block inactive, KCNK3 block inactive, KCNK9 inh inactive, KCNQ1 inh inactive, hERG rescue inactive, KCNQ1 act 41, KCNK9 inh conf inactive, Kir21 sel inactive and KCNK9 uninduced inactive.
CCOc1ccc(Cc2n[nH]c(=S)n2Cc2ccccc2)cc1 was read as Kir21 block inactive, KCNK3 block inactive, KCNK9 inh -15, KCNQ1 inh inactive, hERG rescue inactive, KCNQ1 act inactive, KCNK9 inh conf 32%, Kir21 sel inactive and KCNK9 uninduced 34%.
Screening COc1ccc(OCC(=O)Nc2c3c(nn2C(C)(C)C)CSC3)cc1 returned Kir21 block inactive, KCNK3 block inactive, KCNK9 inh -14, KCNQ1 inh inactive, hERG rescue inactive, KCNQ1 act inactive, KCNK9 inh conf 57%, Kir21 sel inactive and KCNK9 uninduced 24%.
